Experimental data reported in ChEMBL document CHEMBL3091445, “The 3,7-diazabicyclo[3.3.1]nonane scaffold for subtype selective nicotinic acetylcholine receptor ligands. Part 2: carboxamide derivatives with different spacer motifs” (Bioorg Med Chem, 2013).
Activity calls are given as the source filed them. The rule behind the calls is not given here.

Key:
[1] = biological target: T1, Nicotinic acetylcholine receptor alpha1/beta1/epsilon/delta (Mus musculus) (UniProt P04756+P09690+P02716+P20782); assay: Antagonist activity at mouse muscle alpha1beta1epsilondelta nAChR expressed in Xenopus oocytes assessed as inhibition of acetylcholine-induced effect at 1 uM incubated for 8 secs followed by compound washout measured after 241 secs by two-electrode voltage clamp technique; assay type: cell-based
[2] = biological target: Neuronal acetylcholine receptor subunit alpha-7 (Homo sapiens) (UniProt P36544); assay: Agonist activity at human alpha7 nAChR expressed in Xenopus oocytes at 1 uM incubated for 12 secs followed by compound washout measured after 181 secs by two-electrode voltage clamp technique; assay type: cell-based
Sequence of Neuronal acetylcholine receptor subunit alpha-7 (Homo sapiens) (P36544 whole entry): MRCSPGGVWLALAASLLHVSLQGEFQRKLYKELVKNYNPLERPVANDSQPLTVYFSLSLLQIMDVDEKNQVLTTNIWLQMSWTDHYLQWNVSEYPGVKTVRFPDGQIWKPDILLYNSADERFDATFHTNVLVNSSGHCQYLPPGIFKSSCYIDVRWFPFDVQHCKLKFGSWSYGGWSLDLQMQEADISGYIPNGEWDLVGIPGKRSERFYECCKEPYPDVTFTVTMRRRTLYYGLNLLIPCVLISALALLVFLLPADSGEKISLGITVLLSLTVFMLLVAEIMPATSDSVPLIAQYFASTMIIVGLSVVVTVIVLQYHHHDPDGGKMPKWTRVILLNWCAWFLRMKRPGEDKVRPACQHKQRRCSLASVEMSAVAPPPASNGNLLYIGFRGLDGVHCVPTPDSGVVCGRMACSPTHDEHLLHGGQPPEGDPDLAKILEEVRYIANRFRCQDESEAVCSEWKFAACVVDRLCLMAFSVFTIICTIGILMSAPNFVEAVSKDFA

[3] = biological target: Neuronal acetylcholine receptor; alpha4/beta2 (Rattus norvegicus, UniProt P09483+P12390); assay: Displacement of [3H]epibatidine from Sprague-Dawley rat brain alpha4beta2 nAChR after 90 mins by liquid scintillation counting analysis
Sequence of Neuronal acetylcholine receptor; alpha4/beta2 (P09483 whole entry): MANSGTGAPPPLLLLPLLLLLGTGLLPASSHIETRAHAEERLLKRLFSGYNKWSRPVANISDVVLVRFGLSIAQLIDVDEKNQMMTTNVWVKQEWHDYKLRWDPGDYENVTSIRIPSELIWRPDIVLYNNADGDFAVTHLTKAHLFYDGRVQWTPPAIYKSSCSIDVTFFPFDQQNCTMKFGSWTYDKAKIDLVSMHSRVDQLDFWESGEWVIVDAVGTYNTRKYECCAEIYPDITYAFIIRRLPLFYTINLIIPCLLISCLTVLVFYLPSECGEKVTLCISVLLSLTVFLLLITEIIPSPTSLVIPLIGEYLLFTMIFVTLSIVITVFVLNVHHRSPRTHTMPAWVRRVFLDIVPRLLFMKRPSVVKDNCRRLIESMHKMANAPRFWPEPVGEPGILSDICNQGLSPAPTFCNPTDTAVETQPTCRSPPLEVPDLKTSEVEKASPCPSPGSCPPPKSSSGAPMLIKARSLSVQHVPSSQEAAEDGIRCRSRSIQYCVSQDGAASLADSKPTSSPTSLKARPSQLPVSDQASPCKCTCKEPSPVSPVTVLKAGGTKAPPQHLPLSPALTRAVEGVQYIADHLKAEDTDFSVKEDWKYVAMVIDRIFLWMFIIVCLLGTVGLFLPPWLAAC
Sequence of Neuronal acetylcholine receptor; alpha4/beta2 (P12390 whole entry): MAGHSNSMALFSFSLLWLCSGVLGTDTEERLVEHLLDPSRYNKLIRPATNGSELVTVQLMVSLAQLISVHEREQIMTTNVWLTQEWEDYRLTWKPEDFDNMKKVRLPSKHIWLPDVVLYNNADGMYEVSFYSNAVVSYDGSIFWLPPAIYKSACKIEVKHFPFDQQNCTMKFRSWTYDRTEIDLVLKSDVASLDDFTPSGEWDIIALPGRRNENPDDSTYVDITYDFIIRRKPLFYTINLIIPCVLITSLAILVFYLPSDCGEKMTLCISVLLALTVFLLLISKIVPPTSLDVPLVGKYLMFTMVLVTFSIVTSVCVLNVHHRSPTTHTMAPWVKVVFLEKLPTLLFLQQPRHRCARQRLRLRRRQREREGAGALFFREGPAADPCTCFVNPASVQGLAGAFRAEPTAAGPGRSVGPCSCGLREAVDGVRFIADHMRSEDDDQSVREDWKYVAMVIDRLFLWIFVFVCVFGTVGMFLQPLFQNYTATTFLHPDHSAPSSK
Summary of the method: (§1)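 Radioligand competition binding gave Ki values, reported as mean ± SEM from 2–10 independent experiments.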

[4] = biological target: Neuronal acetylcholine receptor subunit alpha-7 (Homo sapiens) (UniProt P36544); assay: Antagonist activity at human alpha7 nAChR expressed in Xenopus oocytes assessed as inhibition of acetylcholine-induced effect at 1 uM incubated for 12 secs followed by compound washout measured after 181 secs by two-electrode voltage clamp technique; assay type: cell-based
[5] = Displacement of [3H]epibatidine from calf adrenal alpha3beta4 nAChR after 90 mins by liquid scintillation counting analysis; design: species or system Bos taurus
[6] = biological target: T1, Nicotinic acetylcholine receptor alpha1/beta1/epsilon/delta (Mus musculus); assay: Agonist activity at mouse muscle alpha1beta1epsilondelta nAChR expressed in Xenopus oocytes at 1 uM incubated for 8 secs followed by compound washout measured after 241 secs by two-electrode voltage clamp technique; assay type: cell-based
[7] = biological target: T2, Neuronal acetylcholine receptor; alpha3/beta4 (Homo sapiens) (UniProt P30926+P32297); assay: Agonist activity at human alpha3beta4 nAChR expressed in Xenopus oocytes at 1 uM incubated for 8 secs followed by compound washout measured after 241 secs by two-electrode voltage clamp technique; assay type: cell-based
[8] = biological target: Neuronal acetylcholine receptor subunit alpha-7 (Rattus norvegicus, UniProt Q05941); assay: Displacement of [3H]methyllycaconitine from Sprague-Dawley rat brain alpha7 nAChR after 120 mins by liquid scintillation counting analysis; assay type: tissue-based; summary of the method: as §1
Sequence of Neuronal acetylcholine receptor subunit alpha-7 (Q05941 whole entry): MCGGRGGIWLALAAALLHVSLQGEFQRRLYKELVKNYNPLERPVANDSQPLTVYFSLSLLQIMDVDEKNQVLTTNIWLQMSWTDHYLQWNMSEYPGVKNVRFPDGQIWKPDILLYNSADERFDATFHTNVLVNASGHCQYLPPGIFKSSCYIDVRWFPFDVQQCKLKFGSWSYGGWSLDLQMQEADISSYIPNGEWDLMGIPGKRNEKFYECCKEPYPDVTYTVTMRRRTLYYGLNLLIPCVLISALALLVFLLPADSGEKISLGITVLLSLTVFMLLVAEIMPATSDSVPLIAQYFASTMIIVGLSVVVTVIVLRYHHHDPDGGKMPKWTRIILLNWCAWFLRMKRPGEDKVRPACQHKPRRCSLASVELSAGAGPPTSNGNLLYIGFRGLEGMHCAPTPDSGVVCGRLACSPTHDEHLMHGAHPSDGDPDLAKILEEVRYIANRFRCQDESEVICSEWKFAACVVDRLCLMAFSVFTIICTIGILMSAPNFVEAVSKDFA

[9] = biological target: T3, Neuronal acetylcholine receptor; alpha4/beta2 (Homo sapiens) (UniProt P17787+P43681); assay: Partial agonist activity at human alpha4beta2 nAChR expressed in Xenopus oocytes at 1 uM incubated for 8 secs followed by compound washout measured after 241 secs by two-electrode voltage clamp technique; assay type: cell-based
[10] = biological target: T2, Neuronal acetylcholine receptor; alpha3/beta4 (Homo sapiens); assay: Antagonist activity at human alpha3beta4 nAChR expressed in Xenopus oocytes at 1 uM incubated for 8 secs followed by compound washout measured after 241 secs by two-electrode voltage clamp technique; assay type: cell-based
[11] = Displacement of [3H]epibatidine from Torpedo californica electroplax (alpha1)2beta1gammadelta nAChR after 90 mins by liquid scintillation counting analysis; design: species or system Tetronarce californica
[12] = biological target: T2, Neuronal acetylcholine receptor; alpha3/beta4 (Homo sapiens); assay: Agonist activity at human alpha3beta4 nAChR expressed in Xenopus oocytes at 10 uM incubated for 8 secs followed by compound washout measured after 241 secs by two-electrode voltage clamp technique; assay type: cell-based
[13] = biological target: T1, Nicotinic acetylcholine receptor alpha1/beta1/epsilon/delta (Mus musculus); assay: Agonist activity at mouse muscle alpha1beta1epsilondelta nAChR expressed in Xenopus oocytes at 10 uM incubated for 8 secs followed by compound washout measured after 241 secs by two-electrode voltage clamp technique; assay type: cell-based
[14] = biological target: T3, Neuronal acetylcholine receptor; alpha4/beta2 (Homo sapiens); assay: Partial agonist activity at human alpha4beta2 nAChR expressed in Xenopus oocytes at 10 uM incubated for 8 secs followed by compound washout measured after 241 secs by two-electrode voltage clamp technique; assay type: cell-based

Row | Structure (SMILES) | inhibition [1] | Activity [2] | Ki [3] [nM] | inhibition [4] | Ki [5] [nM] | Activity [6] | Activity [7] | Ki [8] [nM] | Activity [9] | Activity [10] | Ki [11] [nM] | Activity [12] | Activity [13] | Activity [14]
1 | Cc1cc(CC(=O)N2C[C@@H]3CNC[C@@H](C3)C2)on1 | inactive | inactive | 46.9 | inactive | > 1000 | inactive | inactive | > 1000 | Active | inactive | – | – | – | –
2 | O=c1c(-c2ccc3c(c2)OCO3)ccc2n1C[C@@H]1CNC[C@H]2C1 | – | – | 110 | – | > 10000 | – | – | > 10000 | – | – | > 10000 | – | – | –
3 | O=C(C#Cc1ccccc1)N1C[C@@H]2CNC[C@@H](C2)C1 | inactive | – | 10.9 | inactive | > 1000 | – | – | > 5000 | – | inactive | > 1000 | inactive | inactive | Active
4 | COc1cc(CCC(=O)N2C[C@@H]3CNC[C@@H](C3)C2)cc(OC)c1OC | – | – | 233 | – | > 5000 | – | – | > 10000 | – | – | – | – | – | –
5 | O=C(/C=C/c1cccs1)N1C[C@@H]2CNC[C@@H](C2)C1 | – | – | 96.9 | – | 2000 | – | – | > 10000 | – | – | – | – | – | –
6 | O=C(/C=C/c1ccncc1)N1C[C@@H]2CNC[C@@H](C2)C1 | inactive | inactive | 1.03 | inactive | > 1000 | inactive | inactive | > 10000 | Active | inactive | > 5000 | inactive | inactive | Active
7 | O=C(c1csc(-c2ccncc2)n1)N1C[C@@H]2CNC[C@@H](C2)C1 | – | – | > 1000 | – | – | – | – | – | – | – | – | – | – | –
8 | O=C(Cc1c(F)c(F)c(F)c(F)c1F)N1C[C@@H]2CNC[C@@H](C2)C1 | – | – | > 5000 | – | – | – | – | – | – | – | – | – | – | –
9 | O=C(C#Cc1cccc2ccccc12)N1C[C@@H]2CNC[C@@H](C2)C1 | – | – | 46 | – | > 1000 | – | – | > 1000 | – | – | > 5000 | – | – | –
10 | O=C(CCc1cccnc1)N1C[C@@H]2CNC[C@@H](C2)C1 | inactive | – | 39 | inactive | > 5000 | – | – | > 5000 | – | inactive | > 5000 | inactive | inactive | Active
11 | O=C(/C=C/c1cccc(Br)c1)N1C[C@@H]2CNC[C@@H](C2)C1 | – | – | 24.6 | – | – | – | – | > 10000 | – | – | – | – | – | –
12 | O=C(/C=C/c1ccsc1)N1C[C@@H]2CNC[C@@H](C2)C1 | inactive | – | 57.1 | inactive | – | – | – | > 10000 | – | inactive | – | inactive | inactive | Active
13 | O=c1c(-c2cccnc2)ccc2n1C[C@@H]1CNC[C@H]2C1 | – | – | – | – | – | – | – | – | – | – | > 5000 | – | – | –
14 | O=C(/C=C/c1ccc2c(c1)OCO2)N1C[C@@H]2CNC[C@@H](C2)C1 | inactive | inactive | 36.9 | inactive | > 1000 | inactive | inactive | > 1000 | Active | inactive | > 5000 | inactive | inactive | Active
15 | O=C(Cc1ccccc1)N1C[C@@H]2CNC[C@@H](C2)C1 | inactive | inactive | 57.6 | inactive | – | inactive | inactive | > 10000 | Active | inactive | – | inactive | inactive | Active
16 | O=C(C#Cc1cccc(F)c1)N1C[C@@H]2CNC[C@@H](C2)C1 | – | – | 7.1 | – | > 1000 | – | – | > 1000 | – | – | > 5000 | – | – | –
17 | O=C(COc1ccccc1Cl)N1C[C@@H]2CNC[C@@H](C2)C1 | – | – | 548 | – | > 5000 | – | – | > 5000 | – | – | > 5000 | – | – | –
18 | O=c1c(-c2ccncc2)ccc2n1C[C@@H]1CNC[C@H]2C1 | – | – | 3.9 | – | – | – | – | > 10000 | – | – | > 10000 | – | – | –

Row | Structure (SMILES) | inhibition [1] | Activity [2] | Ki [3] [nM] | inhibition [4] | Ki [5] [nM] | Activity [6] | Activity [7] | Ki [8] [nM] | Activity [9] | Activity [10] | Ki [11] [nM] | Activity [12] | Activity [13] | Activity [14]
19 | COc1ccc(/C=C/C(=O)N2C[C@@H]3CNC[C@@H](C3)C2)cc1 | inactive | inactive | 39.6 | inactive | – | inactive | inactive | – | Active | inactive | – | inactive | inactive | Active
20 | O=C(/C=C/c1ccco1)N1C[C@@H]2CNC[C@@H](C2)C1 | – | – | 288 | – | > 1000 | – | – | > 1000 | – | – | > 5000 | – | – | –
21 | COc1ccc(C#CC(=O)N2C[C@@H]3CNC[C@@H](C3)C2)cc1 | – | – | 7.8 | – | > 1000 | – | – | > 1000 | – | – | > 5000 | – | – | –
22 | O=C(c1ccc(-c2ccccc2)cc1)N1C[C@@H]2CNC[C@@H](C2)C1 | – | – | – | – | 1090 | – | – | – | – | – | – | – | – | –
23 | O=C(/C=C/c1cccc2ccccc12)N1C[C@@H]2CNC[C@@H](C2)C1 | – | – | 297 | – | > 5000 | – | – | > 1000 | – | – | > 5000 | – | – | –
24 | O=C(c1ccccc1)N1C[C@@H]2CNC[C@@H](C2)C1 | – | – | – | – | > 5000 | – | – | – | – | – | > 10000 | – | – | –
25 | O=C(/C=C/c1ccc(F)cc1)N1C[C@@H]2CNC[C@@H](C2)C1 | inactive | – | 20.7 | inactive | > 5000 | – | – | > 5000 | – | inactive | > 10000 | – | inactive | Active
26 | COc1cccc(C#CC(=O)N2C[C@@H]3CNC[C@@H](C3)C2)c1 | – | – | 6.3 | – | > 1000 | – | – | > 1000 | – | – | > 5000 | – | – | –
27 | Cc1ccc(C#CC(=O)N2C[C@@H]3CNC[C@@H](C3)C2)cc1 | – | – | 10.9 | – | > 1000 | – | – | > 1000 | – | – | > 5000 | – | – | –
28 | O=C(/C=C/c1cccc(Cl)c1)N1C[C@@H]2CNC[C@@H](C2)C1 | inactive | – | 23.7 | inactive | – | – | – | > 10000 | – | inactive | – | inactive | inactive | Active
29 | O=C(Cc1ccc2ccccc2c1)N1C[C@@H]2CNC[C@@H](C2)C1 | inactive | – | 10.2 | inactive | > 1000 | – | – | > 1000 | – | inactive | > 5000 | inactive | inactive | Active
30 | O=C(CCc1ccccc1)N1C[C@@H]2CNC[C@@H](C2)C1 | inactive | inactive | 52.5 | inactive | 396 | inactive | inactive | > 10000 | Active | inactive | – | inactive | inactive | Active
31 | O=c1cccc2n1C[C@@H]1CNC[C@H]2C1 [CYTISINICLINE] | – | – | – | – | 18 | – | – | 261 | – | – | 1300 | – | – | –
32 | COc1ccccc1C#CC(=O)N1C[C@@H]2CNC[C@@H](C2)C1 | – | – | 242 | – | > 1000 | – | – | > 1000 | – | – | > 5000 | – | – | –
33 | O=C(/C=C/c1cccc([N+](=O)[O-])c1)N1C[C@@H]2CNC[C@@H](C2)C1 | – | – | 38.9 | – | > 1000 | – | – | – | – | – | > 10000 | – | – | –
34 | O=c1c(-c2ccccc2)ccc2n1C[C@@H]1CNC[C@H]2C1 | – | – | 128 | – | > 10000 | – | – | > 10000 | – | – | > 10000 | – | – | –
35 | COc1ccccc1/C=C/C(=O)N1C[C@@H]2CNC[C@@H](C2)C1 | – | – | 172 | – | – | – | – | – | – | – | > 10000 | – | – | –
